Among the data in ChEMBL document CHEMBL3102848, “Carbamazepine derivatives with P2X4 receptor-blocking activity” (Bioorg Med Chem, 2014) are inhibition, IC50 and Ratio IC50 values, retold here.

The term inhibition denotes the change of the read-out against control, counted positive when it falls. In general, IC50 refers to the concentration that inhibits the measured activity by half.

Assay [1] concerns the target T1, P2X purinoceptor 4 (Homo sapiens) (UniProt Q99571).
T1 sequence (whole entry): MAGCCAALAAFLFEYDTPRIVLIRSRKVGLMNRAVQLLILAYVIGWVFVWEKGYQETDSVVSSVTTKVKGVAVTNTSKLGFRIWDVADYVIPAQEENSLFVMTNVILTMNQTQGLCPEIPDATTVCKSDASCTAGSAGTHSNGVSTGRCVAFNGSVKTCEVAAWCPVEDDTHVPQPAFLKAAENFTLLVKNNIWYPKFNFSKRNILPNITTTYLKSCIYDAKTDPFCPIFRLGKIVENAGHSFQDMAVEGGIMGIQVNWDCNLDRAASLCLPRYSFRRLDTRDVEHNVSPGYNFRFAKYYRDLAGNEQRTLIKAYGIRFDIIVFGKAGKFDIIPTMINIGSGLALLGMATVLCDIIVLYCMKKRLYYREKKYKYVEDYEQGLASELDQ
Briefly: Antagonist activity at human P2X4 receptor expressed in human 1321N1 cells assessed as inhibition of ATP-induced cytosolic calcium influx at 100 uM preincubated for 30 mins followed by ATP addition by Fluo-4 AM dye-based fluorescence assay. The class given is cell-based. In outline: (§1)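 Human P2X4 stably transfected into 1321N1 astrocytoma cells. Inhibition of ATP-induced calcium influx measured as in earlier work. Compounds were first screened at a single high concentration, chosen according to their solubility.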

The target of assay [2] is T2, P2X purinoceptor 2 (Homo sapiens) (UniProt Q9UBL9).
T2 sequence (whole entry): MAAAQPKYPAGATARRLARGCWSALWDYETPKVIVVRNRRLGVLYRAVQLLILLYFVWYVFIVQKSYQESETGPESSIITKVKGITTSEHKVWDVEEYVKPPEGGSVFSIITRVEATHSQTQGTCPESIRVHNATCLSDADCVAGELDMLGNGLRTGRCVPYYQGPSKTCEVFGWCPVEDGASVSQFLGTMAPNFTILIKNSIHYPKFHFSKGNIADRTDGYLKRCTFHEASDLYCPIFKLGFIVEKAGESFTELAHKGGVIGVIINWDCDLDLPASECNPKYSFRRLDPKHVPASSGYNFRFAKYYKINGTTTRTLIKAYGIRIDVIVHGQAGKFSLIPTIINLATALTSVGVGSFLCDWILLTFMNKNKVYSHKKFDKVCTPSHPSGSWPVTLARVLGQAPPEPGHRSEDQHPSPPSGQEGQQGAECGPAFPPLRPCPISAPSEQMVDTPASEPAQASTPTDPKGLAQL
Briefly: Antagonist activity at human P2X2 receptor expressed in human 1321N1 cells assessed as inhibition of ATP-induced cytosolic calcium influx at 100 uM preincubated for 30 mins followed by ATP addition by Fluo-4 AM dye-based fluorescence assay. The class given is cell-based.

The target in assay [3] is T3, P2X purinoceptor 4 (Homo sapiens, UniProt Q99571).
T3 sequence (Q99571 whole entry): T1 sequence (whole entry)
Briefly: Antagonist activity at human P2X4 receptor expressed in human 1321N1 cells assessed as inhibition of ATP-induced cytosolic calcium influx preincubated for 30 mins followed by ATP addition by Fluo-4 AM dye-based fluorescence assay. The class given is cell-based. The method in brief: as §1

Assay [4] in a line: Selectivity ratio of IC50 for mouse P2X4 receptor to IC50 for human P2X4 receptor.
Assay [5] has as its target T4, P2X purinoceptor 7 (Homo sapiens) (UniProt Q99572).
T4 sequence (whole entry): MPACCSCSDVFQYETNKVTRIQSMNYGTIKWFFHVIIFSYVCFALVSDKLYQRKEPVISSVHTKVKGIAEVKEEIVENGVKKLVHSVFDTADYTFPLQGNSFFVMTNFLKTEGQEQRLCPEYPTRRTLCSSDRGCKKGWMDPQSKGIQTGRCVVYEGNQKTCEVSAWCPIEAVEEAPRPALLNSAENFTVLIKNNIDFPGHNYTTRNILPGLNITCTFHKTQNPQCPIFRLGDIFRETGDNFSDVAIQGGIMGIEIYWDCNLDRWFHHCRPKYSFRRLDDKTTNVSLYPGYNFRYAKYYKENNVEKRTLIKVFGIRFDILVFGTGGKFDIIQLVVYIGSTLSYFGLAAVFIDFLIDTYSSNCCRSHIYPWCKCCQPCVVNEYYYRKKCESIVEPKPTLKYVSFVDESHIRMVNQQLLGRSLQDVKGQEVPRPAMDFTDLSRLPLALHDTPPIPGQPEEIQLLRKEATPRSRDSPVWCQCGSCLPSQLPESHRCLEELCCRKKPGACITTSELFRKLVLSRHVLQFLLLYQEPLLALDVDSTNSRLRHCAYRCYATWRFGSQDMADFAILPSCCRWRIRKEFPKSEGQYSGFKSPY
Kind of assay: Antagonist activity at human P2X7 receptor expressed in human 1321N1 cells assessed as inhibition of ATP-induced cytosolic calcium influx at 100 uM preincubated for 30 mins followed by ATP addition by Fluo-4 AM dye-based fluorescence assay. The class given is cell-based.

The target of assay [6] is T5, P2X purinoceptor 4 (Rattus norvegicus, UniProt P51577).
T5 sequence (P51577 whole entry): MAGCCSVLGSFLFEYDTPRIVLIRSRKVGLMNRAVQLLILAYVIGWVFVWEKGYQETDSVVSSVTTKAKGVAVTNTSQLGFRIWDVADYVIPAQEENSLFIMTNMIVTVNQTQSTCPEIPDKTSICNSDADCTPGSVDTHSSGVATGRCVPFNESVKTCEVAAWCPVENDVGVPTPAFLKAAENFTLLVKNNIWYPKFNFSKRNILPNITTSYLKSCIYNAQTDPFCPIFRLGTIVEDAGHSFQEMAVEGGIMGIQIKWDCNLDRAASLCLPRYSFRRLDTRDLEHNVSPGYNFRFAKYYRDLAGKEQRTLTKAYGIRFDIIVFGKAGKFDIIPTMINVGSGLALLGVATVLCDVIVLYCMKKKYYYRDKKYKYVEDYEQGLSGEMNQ
Briefly: Antagonist activity at rat P2X4 receptor assessed as inhibition of ATP-induced calcium influx preincubated for 30 mins followed by ATP addition by Fluo-4 AM dye-based fluorescence assay.

In assay [7] the target is T1, P2X purinoceptor 4 (Homo sapiens). Kind of assay: Antagonist activity at human P2X4 receptor expressed in human 1321N1 cells assessed as inhibition of ATP-induced cytosolic calcium influx at 10 uM preincubated for 30 mins followed by ATP addition by Fluo-4 AM dye-based fluorescence assay. The class given is cell-based. The method in brief: as §1
Assay [8] concerns the target T6, P2X purinoceptor 4 (Mus musculus) (UniProt Q9JJX6).
T6 sequence (whole entry): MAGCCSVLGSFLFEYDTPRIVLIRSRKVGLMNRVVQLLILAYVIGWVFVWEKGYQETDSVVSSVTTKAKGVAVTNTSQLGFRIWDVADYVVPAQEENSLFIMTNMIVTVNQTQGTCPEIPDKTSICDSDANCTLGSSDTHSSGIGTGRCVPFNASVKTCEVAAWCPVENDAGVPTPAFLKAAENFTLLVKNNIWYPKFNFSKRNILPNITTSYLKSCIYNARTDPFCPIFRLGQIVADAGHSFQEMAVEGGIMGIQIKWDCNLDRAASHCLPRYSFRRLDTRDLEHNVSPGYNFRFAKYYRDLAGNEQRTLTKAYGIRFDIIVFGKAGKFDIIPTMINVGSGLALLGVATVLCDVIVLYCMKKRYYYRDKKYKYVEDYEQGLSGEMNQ
Briefly: Antagonist activity at mouse P2X4 receptor assessed as inhibition of ATP-induced cytosolic calcium influx at 100 uM preincubated for 30 mins followed by ATP addition by Fluo-4 AM dye-based fluorescence assay.

On to `O=C(N1CCCC1)N1c2ccccc2C=Cc2ccccc21`, for which the results for the inhibition in assay [1], in assay [2] and in assay [5] were 98%, 6% and 33%, respectively. Further, the 50% inhibitory concentration (IC50) is 34.1 µM on P2X purinoceptor 4 [3] and 69.3 µM at P2X purinoceptor 4 [6]. The Ratio IC50 in assay [4] was determined as 3.
As for `O=C(N1CCCCC1)N1c2ccccc2C=Cc2ccccc21`, the inhibition in assay [1] was 72%; in assay [2], 4%; in assay [5], -10%. Further, the values for the IC50 at P2X purinoceptor 4 [3] and at P2X purinoceptor 4 [6] were 13.7 µM and 95.8 µM, respectively. Besides, the Ratio IC50 in assay [4] came out at 3.
As for `CCCN(CCC)C(=O)N1c2ccccc2C=Cc2ccccc21`, the inhibition was 49% in assay [7], -2% in assay [2] and 38% in assay [8]. Besides, the IC50 at P2X purinoceptor 4 [3] turned out to be 7.78 µM; at P2X purinoceptor 4 [6], 35.9 µM. Moreover, the Ratio IC50 in assay [4] worked out at 3.
Turning to `O=C(NC1CCCCC1)N1c2ccccc2C=Cc2ccccc21`, the inhibition in assay [1] was determined as 100%; in assay [2], 11%. The IC50 at P2X purinoceptor 4 [3] was found to be 33.8 µM; at P2X purinoceptor 4 [6], 109 µM. Also, the Ratio IC50 in assay [4] came out at 3.
With `CCN(CC)C(=O)N1c2ccccc2C=Cc2ccccc21`, the inhibition in assay [1] amounted to 95%; in assay [2], 1%; in assay [8], 27%. For the same molecule, the half-inhibitory concentration (IC50) is 11.4 µM at P2X purinoceptor 4 [3] and 43 µM on P2X purinoceptor 4 [6].
With `CC(C)N(C(=O)N1c2ccccc2C=Cc2ccccc21)C(C)C`, the inhibition in assay [7] stood at 71%; in assay [2], 8%. The IC50 turned out to be 3.44 µM on P2X purinoceptor 4 [3] and 54.6 µM at P2X purinoceptor 4 [6]. Further, the Ratio IC50 in assay [4] amounted to 3.
